High-throughput results (PubChem)
Only some compounds are listed: those with a hit (about 2.5% of all), similar ones and a draw of the others.
TCR CD3 inh: inhibitors of human TCR-CD3 interaction, primary screen, biochemical, fluorescence, TAMRA-labeled TCR probe | T-cell receptor (TCR) | inhibition, % at 9.4 µM | 360,000 compounds, 0.37% hits | AID 651800, 2012; in the data active means inhibition above about 19%;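 further: recombinant mutant TCR 2C K166C tagged with TAMRA read by polarization; 0% = receptor in buffer alone and 100% = receptor with positive control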
PRMT1 FP inh: PRMT1 methyltransferase inhibitors, primary screen, biochemical, fluorescence polarization; Protein arginine N-methyltransferase 1 (Homo sapiens), Q99873; recombinant PRMT1, activity-based probe fluorescence polarization; inhibition, % at 2.79 µM; 370,000 compounds, 1.3% hits;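 active means inhibition above about 21% made by adding two undisclosed values, limit read from the data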
Target sequence (Q99873 whole entry, looked up): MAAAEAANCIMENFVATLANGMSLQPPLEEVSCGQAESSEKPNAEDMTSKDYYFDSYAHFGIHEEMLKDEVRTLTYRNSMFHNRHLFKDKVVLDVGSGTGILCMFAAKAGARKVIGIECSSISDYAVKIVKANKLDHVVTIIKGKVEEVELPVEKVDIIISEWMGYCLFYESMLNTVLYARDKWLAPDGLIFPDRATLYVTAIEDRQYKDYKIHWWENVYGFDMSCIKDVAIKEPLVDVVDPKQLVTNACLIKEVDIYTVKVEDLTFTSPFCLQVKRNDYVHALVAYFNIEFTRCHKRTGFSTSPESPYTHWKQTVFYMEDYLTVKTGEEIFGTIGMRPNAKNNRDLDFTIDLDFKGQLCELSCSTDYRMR
SIAE primary: human SIAE inhibitors, primary screen, biochemical, fluorescence polarization, FP-Rh probe, 1536-well HTS. 370,000 compounds, 0.69% hits. AID 1053197, 2014. inhibition, % at 9.66 µM. Sialate O-acetylesterase (Homo sapiens), Q9HAT2. SIAE FP-Rh probe binding;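 active means inhibition above a cutoff: mean of compounds within the control limits plus 3 SD of those, cut at about 17% in these data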;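 further: 0% = plate median of compound wells and 100% = probe without SIAE protein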
HTRA1 inh: HTRA1 serine protease inhibitors, primary screen, biochemical, fluorescence polarization, HTS; inhibition, % at 5.96 µM; recombinant HTRA1, FP-rhodamine activity-based probe; 340,000 compounds, 0.5% hits; Q92743; in the data active means inhibition above about 36%;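 further: 0% = enzyme with DMSO and 100% = wells lacking enzyme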
ABHD4 inh: ABHD4 inhibitors, primary screen, biochemical, fluorescence polarization, mouse; (Lyso)-N-acylphosphatidylethanolamine lipase (Mus musculus), Q8VD66; purified mABHD4, FP-Rh probe fluorescence polarization; inhibition, % at 8.92 µM; 370,000 compounds, 0.54% hits;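 active means inhibition exceeding the mean over every tested compound plus 3 SD, cut at about 30% in these data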;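 further: 0% = plate median of compound wells and 100% = S159A mutant with DMSO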
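Assay system: mouse ABHD4 enzyme, wild type / Also added: fluorescent activity-based probe FP-Rh / Doses: single nominal dose of 8.92 µM, 0.89% DMSO final / Timing: 45 min compound pre-incubation plus 60 min probe step, 25 °C / Signal: FP readout, ex 525 nm / em 598 nm / Control set: S159A mutant/DMSO as 100%, compound-well median as 0%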
PRMT1 confirm: PRMT1 methyltransferase inhibitors, confirmation, biochemical, fluorescence polarization, triplicate; shares compounds with PRMT1 FP inh; recombinant His-PRMT1, activity-based probe fluorescence polarization; inhibition, % at 2.79 µM; 3,300 compounds, 42% hits;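 active means mean inhibition across replicates above the hit cutoff derived for the earlier primary screen, cut at about 22% in these data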
* marks the source's active call; other numbers are inactive results; / = not tested or not shown.

SMILES	TCR CD3 inh	PRMT1 FP inh	SIAE primary	HTRA1 inh	ABHD4 inh	PRMT1 confirm
Cc1ccc2c(c1)C1CS(=O)(=O)N(CCc3ccccc3)C(=O)N1C2 (stereo unspecified)	/	7	-1	/	-9	/
CC1(C)CC(=O)C2=C(C1)Nc1ccccc1S2	-7	15	2	5	7	/
COC(=O)C1=C(C)N(Cc2cccc(C(F)(F)F)c2)C(=NCc2ccccc2C(F)(F)F)NC1c1cccc(C(F)(F)F)c1 (stereo unspecified)	10	0	-9	/	11	/
O=Cc1ccc(-c2ccc(F)cc2)o1	8	0	-5	0	0	/
Cc1ccc(C2CC2c2n[nH]c(=S)n2-c2ccc(Cl)cc2)cc1 (stereo unspecified)	4	27*	6	-3	-3	11
O=C1NCCCCC1NC1CC(=O)N(c2ccccc2)C1=O (stereo unspecified)	8	34*	-1	-2	3	7
CC(C)C[C@@H]1COc2cc(Br)ccc2S(=O)(=O)N1Cc1cn(CC2CCCCC2)nn1	/	-2	-3	/	0	/
Nc1nc(NCCO)nc(N2CCCCCC2)c1[N+](=O)[O-]	-7	-2	1	-9	-1	/
CC(=O)c1ccc(N=Nc2ccc(C)cc2)cc1	2	-1	1	12	2	/
O=C(COc1ccccc1)NC(=S)Nc1ccc(Br)cn1	-5	31*	6	/	6	3
CCOC(=O)C1C(=O)NC(SC)=C(C#N)C1c1ccccc1F (stereo unspecified)	1	0	4	2	-2	/
CCN(CC)C(=O)CSc1nnc(-c2cccs2)o1	/	2	-4	/	8	/
O=C(O)CCCC(=O)Nc1ccc(OCc2nc3ccccc3s2)cc1	-4	26*	-4	1	-2	7
CN(C)c1ccc2nc3c(=O)[nH]c(=O)nc-3n(CC(O)C(O)C(O)CO)c2c1 (stereo unspecified)	-54	80*	-278	-235	-176	55*
c1ccc2c(C3=NNC(=NC4CC4)SC3)c[nH]c2c1	-2	38*	9	3	7	3
C=C(C)CNC(=S)NN=C1c2ccccc2-c2ccccc21	/	/	/	-36	/	/
COc1ccccc1C(=O)NC(=S)Nc1cccc2cc(O)ccc12	10	0	-16	-47	-55	/
COC(=O)[C@]1(CNS(=O)(=O)c2ccc(F)cc2)CC(=O)N(C)[C@@H]1c1ccccc1	/	2	-14	/	0	/
COc1ccc(/C=N/NC(=O)c2cc3cc(OC)c(OC)cc3[nH]2)cc1	2	-1	5	7	23	/
Cn1c(SSc2ccc(-c3cccnc3)n2C)ccc1-c1cccnc1	4	69*	5	-2	7	77*
C=CCn1c(O)c(N=NC(=O)CNC(=O)/C=C/c2ccc(OC)cc2)c2ccccc21	9	-6	-5	-15	-2	/
O=C(NCCNc1ccc([N+](=O)[O-])cc1)c1cccc(Br)c1	-6	2	-11	1	-5	/
O=S(=O)(Nc1ccccc1F)c1cccc(NC(=S)NCCN2CCOCC2)c1	1	73*	2	3	5	61*
CN(c1ccccc1)S(=O)(=O)c1ccc2c(c1)oc(=O)n2C	0	2	-6	-4	4	/
CC[n+]1c(C)sc2c3ccsc3ccc21	-10	38*	-8	-6	-9	64*
SMILES	TCR CD3 inh	PRMT1 FP inh	SIAE primary	HTRA1 inh	ABHD4 inh	PRMT1 confirm
Oc1ccc2ccccc2c1C=Nn1c(-c2n[nH]c3c2CCC3)n[nH]c1=S	/	32*	3	/	25	6
CCc1cc2c(=O)n(Cc3ccco3)c(SCC(=O)NC3CCS(=O)(=O)C3)nc2s1 (stereo unspecified)	5	2	1	-1	2	/
C[C@H]1[C@H](NC(=O)c2ccc(C(F)(F)F)cc2)CC[C@@]23CCCN2C(=O)CCC[C@@H]13	/	53*	1	/	-3	0
CC1CCC2(CCC(=O)N2CCCOC(=O)c2ccccc2)CC1 (stereo unspecified)	/	-3	-2	/	-3	/
Cc1nnc(SCC2=C(C(=O)O)N3C(=O)C(NC(=O)Cn4nc(C(F)F)cc4C)C3SC2)s1 (stereo unspecified)	8	25*	-183	1	-2	29*
C[n+]1cccc(/C=N/Nc2nc(Cl)c(C#N)c(Cl)c2Cl)c1	-6	49*	-3	/	5	0
O=C1CCC/C(=N/NC(=O)c2sc3ccccc3c2Cl)C1	-16	85*	-3	-13	7	8
CCCC(=O)NC1=C(Cl)C(=O)c2ccccc2C1=O	-4	95*	-1	2	10	94*
O=C(Nc1ncc2c(n1)CC(c1ccco1)CC2=O)c1ccco1 (stereo unspecified)	-7	36*	5	11	12	4
Fc1ccccc1Cn1ccc2ccc(-c3ccc4ccn(Cc5ccccc5)c4c3)cc21	/	1	9	/	3	/
N#C/C(=C\c1ccccc1)C(=O)NNS(=O)(=O)c1cccc([N+](=O)[O-])c1	3	43*	-5	-3	7	4
COc1ccc(NC(=O)Nc2ccc3c(c2)C(=O)N([C@H](C)CO)C[C@H](C)[C@@H](CN(C)S(C)(=O)=O)O3)cc1	-16	0	-1	4	-6	/
O=C(Nc1ncccc1O)c1cccc(S(=O)(=O)NCc2ccccc2)c1	0	1	0	-2	-1	/
CCOC(=O)CNC(=O)Cn1cnc2c(cnn2-c2ccc(C)cc2)c1=O	-5	76*	-3	5	3	3
COCCN(C(=O)CSc1nnc(-c2ccccc2C)n1C)c1c(N)n(Cc2ccccc2)c(=O)[nH]c1=O	-1	28*	15	-1	-1	33*
COc1cc2cc(CN(Cc3nnnn3Cc3ccco3)C3CCCCC3)c(=O)[nH]c2cc1OC	-2	29*	7	3	19	10
CCC1Oc2ccccc2N(CC(=O)N2CCOCC2)C1=O (stereo unspecified)	7	2	-5	1	1	/
O=C(CSc1nnc(-c2cccnc2)n1C1CCCCC1)N1CCCC1	/	4	-4	/	6	/
